Screens deposited in PubChem by Johns Hopkins Ion Channel Center.
The list is not random: actives were taken first. Their share in the collection is about 2.3%.
TRPC6 inhibitor = mouse TRPC6 channel inhibition | Q61143 | HEK293-TRPC6, membrane potential dye, ACh-evoked depolarization; hits give low values | B-score at 10 µM | 310,000 compounds, 1.1% hits;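 active = B-score under library mean minus 3 SD, initial fluorescence not abnormally high, positive integrated signal ratio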;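 also: B-score derived from integrated fluorescence ratio over the kinetic read; more negative B-score means stronger inhibition of depolarization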
TRPC4 inh = inhibitors of mouse TRPC4 channel. Q9QUQ5. HEK293 TRPC4beta/mu-opioid, DAMGO-evoked Fluo4 calcium flux; hits give low values. AID 2247. B-score at 10 µM. 300,000 compounds, 0.39% hits;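 active = B-score over 3 SD under the library average, no early fluorescence shift, positive overall ratio signal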
Target sequence (Q9QUQ5 whole entry, looked up): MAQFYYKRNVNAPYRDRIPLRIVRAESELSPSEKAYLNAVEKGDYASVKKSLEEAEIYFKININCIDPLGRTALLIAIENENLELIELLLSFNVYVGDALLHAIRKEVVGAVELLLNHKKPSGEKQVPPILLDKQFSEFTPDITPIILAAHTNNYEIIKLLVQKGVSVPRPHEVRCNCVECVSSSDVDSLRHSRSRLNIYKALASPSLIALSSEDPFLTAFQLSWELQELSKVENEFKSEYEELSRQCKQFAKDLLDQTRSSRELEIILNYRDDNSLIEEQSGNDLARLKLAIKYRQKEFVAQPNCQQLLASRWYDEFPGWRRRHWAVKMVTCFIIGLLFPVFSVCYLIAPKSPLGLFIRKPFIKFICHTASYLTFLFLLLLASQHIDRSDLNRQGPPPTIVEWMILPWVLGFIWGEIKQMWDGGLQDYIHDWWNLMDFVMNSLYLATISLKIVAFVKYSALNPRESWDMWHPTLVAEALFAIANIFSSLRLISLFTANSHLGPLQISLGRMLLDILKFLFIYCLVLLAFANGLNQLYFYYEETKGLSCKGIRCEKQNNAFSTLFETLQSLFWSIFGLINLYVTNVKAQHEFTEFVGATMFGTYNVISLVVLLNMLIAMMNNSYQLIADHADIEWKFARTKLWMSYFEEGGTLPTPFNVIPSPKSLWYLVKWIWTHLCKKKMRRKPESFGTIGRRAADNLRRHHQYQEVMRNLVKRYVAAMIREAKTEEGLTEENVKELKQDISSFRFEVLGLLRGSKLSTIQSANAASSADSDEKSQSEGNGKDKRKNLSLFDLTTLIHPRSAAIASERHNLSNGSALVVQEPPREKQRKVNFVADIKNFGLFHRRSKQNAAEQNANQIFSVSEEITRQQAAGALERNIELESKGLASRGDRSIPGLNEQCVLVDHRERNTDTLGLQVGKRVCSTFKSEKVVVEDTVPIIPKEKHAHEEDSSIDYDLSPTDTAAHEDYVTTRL
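Assay system: HEK293 cells with stable TRPC4beta plus mu-opioid receptor expression. Dosing: single dose. Measured by: Fluo4 Ca2+ flux fluorescence. Also added: DAMGO in two steps, submaximal then maximal. Read-out: B score from integrated Fluo4 fluorescence ratio.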
TRPC4 agonist = opens the mouse TRPC4 cation channel; B-score at 10 µM; HEK293 TRPC4beta/mu-opioid, Fluo4 calcium fluorescence; hits give high values; 310,000 compounds, 0.49% hits;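 active = B-score above 5 SD of library B-scores, and initial fluorescence ratio not above library mean plus 5 SD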;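 also: positive B-score marks a calcium rise read as TRPC4 activation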
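Assay system: HEK293 stable line with TRPC4beta plus mu-opioid receptor; schedule: 45 min room-temperature Fluo4 loading, 110 s read; technique: kinetic Fluo4 calcium fluorescence; evaluation: integrated baseline-normalised fluorescence ratio, converted to per-well B score; controls: buffer (low) and maximal DAMGO (high)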
TRPC4 potent = allosterically enhances the mouse TRPC4 cation channel. Q9QUQ5. HEK293 TRPC4beta/mu-opioid, DAMGO EC20, Fluo-4 Ca2+ flux; hits give high values. B-score at 10 µM. 310,000 compounds, 0.42% hits;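 active = B-score of calcium response area above 5 SD of library B-scores, with initial fluorescence ratio within 5 SD of library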;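 also: B-score of integrated fluorescence ratio over time as area under calcium response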
TRPC6 activator = activators of mouse TRPC6 channel | Q61143 | HEK293-TRPC6 membrane potential dye fluorescence; hits give high values | B-score at 10 µM | 310,000 compounds, 0.13% hits | AID 2550;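 active = B-score of the integrated fluorescence ratio above library mean plus 3 SD, and starting fluorescence ratio within library mean plus 5 SD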;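 also: higher score means more depolarization so channel activation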
TRPC4 sel inh 2 = mouse TRPC4 off-target activity of TRPC6 inhibitors, second screen; shares compounds with TRPC6 inhibitor; HEK293 TRPC4/MOR, membrane potential dye fluorescence; channel activated by saturating DAMGO dose; inhibition, % at 10 µM; 920 compounds, 42% hits; AID 2776;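 active = compounds whose fluorescence signal differed from control wells by over 3 SD, either direction, in both duplicate plates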
TRPC4 spec = selectivity of TRPC6 inhibitors: effect on mouse TRPC4; shares compounds with TRPC6 inhibitor; HEK293 TRPC4/mu-opioid, membrane potential fluorescence; activity change, negative = inhibition, % at 10 µM; 920 compounds, 61% hits; AID 2777;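 active = rise or fall in signal beyond 3 SD of buffer-only wells in both replicate plates, either sign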;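 also: integrated kinetic ratio of fluorescence range over baseline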
HEK293 MPD ctr 2-1 = second counter-screen for TRPC6 inhibitors: parental HEK293 cells; 920 compounds, 31% hits; shares compounds with TRPC6 inhibitor; signal change vs control, % at 10 µM; parental HEK293 membrane potential dye fluorescence; maximal acetylcholine challenge after compound addition;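 active = membrane potential signal moving either way by over 3 SD of the maximum-effect control, in both duplicate plates, meaning non-specific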
HEK293 MPD ctr-1 = checks TRPC6 inhibitor effects in parental HEK293 cells; shares compounds with TRPC6 inhibitor; parental HEK293 membrane potential dye fluorescence; membrane potential signal change, % at 10 µM; 920 compounds, 60% hits;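 active = membrane potential signal shifting up or down by more than 3 SD of buffer-only wells, on both duplicate plates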
HEK293 MPD ctr-2 = checks TRPC6 modulator effects in parental HEK293 cells | shares compounds with TRPC6 inhibitor | membrane potential dye fluorescence | membrane potential signal change, % at 10 µM | 2,400 compounds, 51% hits | AID 488924;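 active = membrane potential signal moves up or down beyond 5 SD from buffer-only wells, on both duplicate plates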
HEK293 MPD ctr 2-2 = parental HEK293 nonspecific activity of TRPC6 modulators, second screen; 2,400 compounds, 14% hits; shares compounds with TRPC6 inhibitor; inhibition, % at 10 µM; membrane potential dye fluorescence; after compound, maximal acetylcholine stimulation; AID 488926;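 active = membrane potential signal drops by more than 5 SD from the mean control signal, in both duplicate plates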;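 also: plate controls were acetylcholine ECmax control wells for no effect and buffer only wells for full effect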
TRPC4/MOR mod = mouse TRPC4 off-target activity of TRPC6 modulators. shares compounds with TRPC6 inhibitor. HEK293 TRPC4/mu-opioid, membrane potential fluorescence. percent change from control (negative = decrease, positive = increase), % at 10 µM. 2,400 compounds, 69% hits;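 active = membrane potential signal moved up or down beyond 5 SD of buffer control wells, in both duplicate plates, actives on both sides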;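 also: plate controls were assay buffer wells for no effect and DAMGO maximal-effect wells for full effect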
TRPC4/MOR inh 2 = second selectivity test of TRPC6 modulators against mouse TRPC4 | 2,400 compounds, 55% hits | HEK293 TRPC4/mu-opioid, membrane potential dye fluorescence; stimulated with maximal-effect DAMGO | inhibition, % at 10 µM | shares compounds with TRPC6 inhibitor;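 active = drop in membrane potential signal beyond 5 SD of the control wells in both duplicate plates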;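 also: TRPC4 counter screen for TRPC6 hits run under conditions tuned for TRPC6 not TRPC4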
TRPC6 inh conf = confirmation of mouse TRPC6 inhibitors | 3,300 compounds, 43% hits | shares compounds with TRPC6 inhibitor | HEK293-TRPC6, membrane potential dye, ACh-evoked depolarization | inhibition, % at 10 µM;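 active = fluorescence ratio falls more than 5 SD below the full-stimulation control mean, in both duplicate runs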;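 also: integrated fluorescence ratio of peak minus minimum over baseline after agonist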
TRPC6 act conf = mouse TRPC6 activator confirmation; AID 488961; HEK293-TRPC6 membrane potential dye fluorescence, FDSS; shares compounds with TRPC6 inhibitor; 2,800 compounds, 11% hits; activation, % at 10 µM;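 active = ratio signal rise beyond 5 SD above unstimulated control wells' mean, seen in both duplicate runs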;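 also: plate controls were buffer EC0 wells for no effect and acetylcholine ECmax response for full effect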
An asterisk follows results filed as active; i = inactive; nt = no result given.

SMILES | TRPC6 inhibitor | TRPC4 inh | TRPC4 agonist | TRPC4 potent | TRPC6 activator | HEK293 MPD ctr-2 | HEK293 MPD ctr 2-2 | TRPC4/MOR mod | TRPC4/MOR inh 2 | TRPC6 inh conf | TRPC6 act conf | others
CC[N+]12CCC(CC1)C(C(O)(c1ccccc1)c1ccccc1)C2 (centres undefined) | -6* | i | i | i | i | i | i | i | i | 82%* | i
O=c1[nH]c(=S)n(C2CCCCC2)c(O)c1/C=N/N1CCOCC1 | i | i | i | i | i | nt | nt | nt | nt | nt | nt
O=[N+]([O-])c1ccc(N2CCCNCC2)c2ncccc12 | -11* | i | 138* | i | i | -444%* | 110%* | -52%* | 79%* | 96%* | i
CCN1CCN(c2ncnc3ccc(Br)cc23)CC1 | -7.6* | i | i | i | i | nt | nt | nt | nt | i | i | TRPC4 sel inh 2=i;TRPC4 spec=i;HEK293 MPD ctr 2-1=i;HEK293 MPD ctr-1=-192%*
CCCCc1ccc(NC2=NCCCS2)cc1 | i | i | i | i | i | nt | nt | nt | nt | nt | nt
C[N+]1(C)C2CCC1CC(OC(=O)C(CO)c1ccccc1)C2 (centres undefined) | -8.5* | i | i | i | i | nt | nt | nt | nt | 102%* | i | TRPC4 sel inh 2=i;TRPC4 spec=i;HEK293 MPD ctr 2-1=-32%*;HEK293 MPD ctr-1=i
CNCC(=O)c1ccccc1 | i | i | i | i | i | nt | nt | nt | nt | nt | nt
CN1CCC(O)(c2ccc(Cl)cc2)C(C(=O)c2ccc(Cl)cc2)C1 (centres undefined) | -5.4* | i | i | i | i | i | i | i | 35%* | i | i
Cc1nn(CC(C)C)c(Cl)c1C(=O)NC1CCC(C)CC1 (centres undefined) | i | i | i | i | i | nt | nt | nt | nt | nt | nt
C[N+]1(C)C2CCC1CC(OC(=O)c1ccccc1)C2 (centres undefined) | i | i | i | i | i | nt | nt | nt | nt | nt | nt
COc1cc2c(cc1OC)-c1c(OC)c(OC)c(OC)c3ccnc(c13)C2=O | -7* | i | i | i | i | -142%* | i | -29%* | 74%* | 56%* | i
OCC[n+]1c2ccccc2nc2ccc(N3CCOCC3)cc21 | -10* | i | i | i | i | -274%* | 104%* | -47%* | 72%* | 82%* | i
CCCNC(=O)N1CCC2(CC1)OCCO2 | i | i | i | i | i | nt | nt | nt | nt | nt | nt
O=C(c1ccc(C(F)(F)F)cc1)C1CCCN(C2CCSCC2)C1 (centres undefined) | -7.8* | i | i | i | i | nt | nt | nt | nt | i | nt | TRPC4 sel inh 2=i;TRPC4 spec=15%*;HEK293 MPD ctr 2-1=i;HEK293 MPD ctr-1=8.5%*
Nc1ncn[nH]1 | i | i | i | i | i | nt | nt | nt | nt | nt | nt
CCOC(C(=O)OCCCN(CC)CC)(c1ccccc1)c1ccccc1 | i | i | i | i | i | nt | nt | nt | nt | nt | nt
CCc1cc2c(N3CCN(C)CC3)ncnc2s1 | i | i | i | i | i | nt | nt | nt | nt | nt | nt
CCOc1cccc(=NC2CCCCC2)c2c(C)n(C)c(C)c12 | -7.5* | i | i | i | i | nt | nt | nt | nt | i | i | TRPC4 sel inh 2=50%*;TRPC4 spec=6.9%*;HEK293 MPD ctr 2-1=-69%*;HEK293 MPD ctr-1=i
CN1[C@@H]2CC[C@H]1CC(OC(=O)C(CO)c1ccccc1)C2 (some centres undefined) | -6.9* | i | i | i | i | nt | nt | nt | nt | 101%* | i | TRPC4 sel inh 2=i;TRPC4 spec=i;HEK293 MPD ctr 2-1=-18%*;HEK293 MPD ctr-1=i
CCOc1ccc(CC2(CCc3ccncc3)C(=O)NC(=O)NC2=O)cc1 | i | i | i | i | i | nt | nt | nt | nt | nt | nt
O=[N+]([O-])c1ccccc1CNCCc1c[nH]c2ccccc12 | -5.5* | i | i | i | i | i | i | i | 42%* | i | i
Cc1cc(Cl)ccc1C(=O)C1CCCN(C2CCSCC2)C1 (centres undefined) | -5.8* | i | i | i | i | 174%* | i | 32%* | i | i | nt
CC/C(=N\N1CCCCCC1)c1c(O)n(-c2ccccc2C)c(=O)[nH]c1=O | i | i | i | i | i | nt | nt | nt | nt | nt | nt
C#CC[N+]1(C)[C@@H]2CC(OC(=O)C(CO)c3ccccc3)C[C@H]1C(O)C2 (some centres undefined) | -9.9* | i | i | i | i | nt | nt | nt | nt | 87%* | i | TRPC4 sel inh 2=i;TRPC4 spec=i;HEK293 MPD ctr 2-1=1.5%*;HEK293 MPD ctr-1=i
Cc1cccc(CN2CCCC(C(=O)c3ccc(C(F)(F)F)cc3)C2)n1 (centres undefined) | i | i | i | i | i | nt | nt | nt | nt | nt | nt
CCNC(=S)NCCC1=c2ccccc2=N/C1=C\c1c(O)n(C)c(=O)n(C)c1=O | i | i | i | i | i | nt | nt | nt | nt | nt | nt
CCCCn1c(O)c(C(=O)/C=C/c2c[nH]c3ccccc23)c(=O)[nH]c1=O | i | i | i | i | 247* | 941%* | i | 586%* | i | i | 212%*
COC(=O)C(C)NC(=S)N1CC2C[C@@H](C1)Cn1c2cccc1=O (some centres undefined) | i | i | i | i | i | nt | nt | nt | nt | nt | nt
CN1CC(C(=O)c2ccc(Cl)cc2)C(c2ccc(Cl)cc2Cl)C1 (centres undefined) | i | i | i | i | i | nt | nt | nt | nt | nt | nt
CCN(CC)CCCOC(=O)C(OC(C)C)(c1ccccc1)c1ccccc1 | -9.1* | i | i | i | i | nt | nt | nt | nt | 57%* | nt | TRPC4 sel inh 2=66%*;TRPC4 spec=39%*;HEK293 MPD ctr 2-1=i;HEK293 MPD ctr-1=22%*
